The source of these data is ChEMBL document CHEMBL3259792 (Eur J Med Chem, 2014).

In series [1] the target is Human immunodeficiency virus type 1 reverse transcriptase (Human immunodeficiency virus 1, UniProt Q72547, K103N). The experiment in a line: Inhibition of HIV1 wild-type reverse transcriptase K103N mutant using [3H]dTTP by scintillation counting.
The test system of series [2] is Human immunodeficiency virus 1. The experiment in a line: Antiviral activity against HIV1 3B infected in human CEM cells assessed as protection of cells monitored by giant cell formation by microscopy. It is filed as functional, organism-based. The note with it: Human immunodeficiency virus 1, 3B, CCRF-CEM. The gist of the method: (§1)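 Human CEM cultures (~3 × 10⁵ cells/mL) infected with ~100 CCID₅₀ per mL of HIV-1 IIIB or HIV-2 ROD, seeded with serial compound dilutions. Incubated 4 days at 37 °C; syncytium (giant cell) formation scored by microscopy. EC₅₀ = concentration protecting cells from viral cytopathicity by 50%. Means of two to three independent experiments, each in triplicate.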

In series [3] the target is T1, Human immunodeficiency virus type 1 reverse transcriptase (Human immunodeficiency virus 1, UniProt Q72547). In words: Inhibition of HIV1 wild-type reverse transcriptase Y181I/Y181C mutant using [3H]dTTP by scintillation counting.
Series [4] relates to Human immunodeficiency virus 1. The experiment in a line: Ratio of efavirenz EC50 to compound EC50 for HIV1 harboring reverse transcriptase L100I mutant infected in human MT4 cells. It is filed as functional.
Series [5] concerns the target Human immunodeficiency virus type 1 reverse transcriptase (Human immunodeficiency virus 1, UniProt Q72547, L100I). The experiment in a line: Inhibition of HIV1 wild-type reverse transcriptase L100I mutant using [3H]dTTP by scintillation counting. The gist of the method: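 RNA-dependent DNA polymerase activity of recombinant RT (2–4 nM) on poly(rA)/oligo(dT) 10:1 with [3H]dTTP (1 Ci/mmol). Incubation at 37 °C. Acid-insoluble radioactivity collected on GF/C filters after 5% cold TCA, counted by scintillation.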

In series [6] the test system is Human immunodeficiency virus 1. In words: Antiviral activity against HIV1 harboring reverse transcriptase K103N/Y181C double mutant infected in human MT4 cells assessed as inhibition of virus-induced cell death measured after 5 days of infection by MTT method. It is filed as functional, organism-based. The conditions noted are these: Human immunodeficiency virus 1, MT4, 120 h. Put shortly: (§2)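 MT-4 cells infected with the named NNRTI-resistant HIV-1 RT mutant strain, in the presence of a range of compound concentrations. Viable cells counted at day 5 post-infection by tetrazolium (MTT) colorimetry. […] Mean of 2–3 independent experiments, each in triplicate.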

Series [7] deals with Human immunodeficiency virus 1. In words: Ratio of EC50 for HIV1 harboring reverse transcriptase Y181C mutant to EC50 for wild type HIV1 NL4.3. It is filed as functional. Put shortly:
(§3)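 Fold change is the EC50 against the named mutant strain divided by the EC50 against wild-type HIV-1 NL4-3. […] Means of 2–3 independent experiments in triplicate.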

For series [8], the target named is T1, Human immunodeficiency virus type 1 reverse transcriptase. The experiment in a line: Inhibition of HIV1 wild-type reverse transcriptase using [3H]dTTP by scintillation counting.
For series [9], the system named is Human immunodeficiency virus 1. In words: Ratio of EC50 for HIV1 harboring reverse transcriptase […] mutant to EC50 for wild type HIV1 NL4.3. It is filed as functional. Put shortly: as §3
Series [10] in a line: Cytotoxicity against human MT4 cells assessed as cell viability by MTT assay. It is filed as cell-based. The gist of the method:
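Mock-infected MT-4 cells exposed to a range of compound concentrations. Viable cells measured by MTT colorimetry at day 5. CC₅₀ = concentration causing 50% death of non-infected cells. Means of two to three independent experiments, each in triplicate.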
In general terms: Tetrazolium dyes change colour on reduction, which living cells bring about.

Series [11] has as its system Human immunodeficiency virus 1. In words: Ratio of EC50 for HIV1 harboring reverse transcriptase K103N mutant to EC50 for wild type HIV1 NL4.3. It is filed as functional. Put shortly:
as §3

Series [12] has as its system Human immunodeficiency virus 1. The experiment in a line: Ratio of EC50 for HIV1 harboring reverse transcriptase K103N/Y181C double mutant to EC50 for wild type HIV1 NL4.3. It is filed as functional. The gist of the method:
as §3

The test system of series [13] is Human immunodeficiency virus 1. In words: Antiviral activity against HIV1 harboring reverse transcriptase K103N mutant infected in human MT4 cells assessed as inhibition of virus-induced cell death measured after 5 days of infection by MTT method. It is filed as functional, organism-based. The conditions noted are these: Human immunodeficiency virus 1, MT4, 120 h. The gist of the method: as §2

The subject of series [14] is Human immunodeficiency virus 1. The experiment in a line: Antiviral activity against HIV1 harboring reverse transcriptase […] mutant infected in human MT4 cells assessed as inhibition of virus-induced cell death measured after 5 days of infection by MTT method. It is filed as functional, organism-based. The note with it: Human immunodeficiency virus 1, MT4, 120 h. Put shortly: as §2

A short description of series [15]: Selectivity index, ratio of CC50 for human MT4 cells to EC50 for HIV1 NL4.3 infected in human MT4 cells. It is filed as toxicity, cell-based. The note with it: read-out: Ratio CC50/EC50. Put shortly: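 Ratio CC₅₀/EC₅₀. CC₅₀ is from mock-infected MT-4 cells and EC₅₀ from HIV-1 NL4-3-infected MT-4 cells, both read by MTT at day 5 post-infection.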
Series [16] deals with Human immunodeficiency virus 1. In words: Antiviral activity against HIV1 NL4.3 infected in human MT4 cells assessed as inhibition of virus-induced cell death measured after 5 days of infection by MTT method. It is filed as functional, organism-based. The conditions noted are these: Human immunodeficiency virus 1, NL4.3, MT4, 120 h. The gist of the method: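 Lymphoid MT-4 cells (NIH AIDS Reagent Program) infected with HIV-1 NL4-3 in the presence of varying compound concentrations. On day 5 post-infection, viable cells were counted by MTT tetrazolium colorimetry. EC₅₀ = concentration inhibiting virus-induced cell death by 50%. Means of two to three independent experiments, each in triplicate.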

Series [17] relates to Human immunodeficiency virus 1. The experiment in a line: Ratio of efavirenz EC50 to compound EC50 for HIV1 harboring reverse transcriptase Y181C mutant infected in human MT4 cells. It is filed as functional.
Series [18] concerns Human immunodeficiency virus 2. In words: Antiviral activity against HIV-2 ROD infected in human CEM cells assessed as protection of cells monitored by giant cell formation by microscopy. The conditions noted are these: Human immunodeficiency virus 2, ISOLATE ROD, CCRF-CEM. It is filed as functional, organism-based. Put shortly: as §1
The test system of series [19] is Human immunodeficiency virus 1. The experiment in a line: Ratio of AZT EC50 to compound EC50 for HIV1 harboring reverse transcriptase K103N mutant infected in human MT4 cells. It is filed as functional.
In series [20] the test system is Human immunodeficiency virus 1. In words: Ratio of efavirenz EC50 to compound EC50 for HIV1 harboring reverse transcriptase K103N mutant infected in human MT4 cells. It is filed as functional.
The test system of series [21] is Human immunodeficiency virus 1. The experiment in a line: Antiviral activity against HIV1 harboring reverse transcriptase Y181C mutant infected in human MT4 cells assessed as inhibition of virus-induced cell death measured after 5 days of infection by MTT method. It is filed as functional, organism-based. The note with it: Human immunodeficiency virus 1, MT4, 120 h. Put shortly:
as §2

In general, pIC50 refers to −log10 of the IC50, conventionally taken in molar units. Lower therefore signals a large IC50. Usually pEC50 stands for the negative decadic logarithm of the EC50, by convention in mol/L. One may read the CC50 as the concentration that lowers cell viability or growth by half.

pEC50, pIC50: −log10 of the molar value.

For the molecule `Cc1cc(C)cc(S(=O)(=O)c2c(C(=O)NCc3cccc(F)c3)[nH]c3ccc(Cl)cc23)c1`, the pIC50 was 6.80 in series [1], under 4.70 in series [3], 7.40 in [5] and 7.15 in series [8]. Further, the pEC50 in [2] is 8.37; in series [6], 4.86; in series [13], 8.36; in [14], 8.30; in [16], 9.17; in [18], under 5.00. The pEC50 in series [21] is 8.37. The Ratio EC50 worked out at 10 in [4]; 6.3 in series [7]; 7.4 in [9]; 6.5 in [11]; 20391 in series [12]; 37 in [17]. The Ratio EC50 in [19] was over 3; in series [20], over 546. The CC50 in series [10] was over 53100 nM. In addition, the selectivity ratio in series [15] is over 78100.
